# Results of several laboratories.
# Lines come from different studies, so protocols differ.
# Target: Serine/threonine-protein kinase 32A (STK32A, Homo sapiens, UniProt Q8WU08)
Compound,test,setting,remaining binding
O=C(c1ccc(Nc2ncc(Cl)c(-c3ccc(Cl)s3)n2)cc1)N1CCC(N2CCCC2)CC1,"binding, competition with immobilised ligand",1 µM,70%
C[C@@H]1CCN(c2nccc(-c3cnn4ncccc34)n2)C1,binding,1 µM,71%
FC(F)(F)Oc1cccc(-c2cnc3ccc(-c4ccncc4)nn23)c1,"binding, competition with immobilised ligand",5 µM,75%
CN(CCCC(F)(F)F)c1nccc(-c2cnn3ncccc23)n1,binding,1 µM,100%
Cc1cnc(Nc2ccc(C(=O)N3CCC(N4CCCC4)CC3)cc2)nc1-c1cc2ccccc2s1,"binding, competition with immobilised ligand",1 µM,79%
CN(C(=O)c1ccccc1)c1cc(N(C)c2ccc3c(c2)CCc2ccc(C(=O)NCCN4CCOCC4)cc2C3=O)ccc1F,"cell-free assay, competition with immobilised ligand",1 µM,68%
c1cnn2ncc(-c3ccnc(N4CCC45COC5)n3)c2c1,binding,1 µM,58%
Cc1c[nH]c2nccc(Oc3c(F)cc(Nc4cc(Cl)nc(N)n4)cc3F)c12,"cell-free assay, competition with immobilised ligand",0.1 µM,86%
CNC(=O)[C@@H]1CC[C@@H](n2c(-c3ccc4cnccc4c3)nc3ccc(C(=O)NCc4cccc(C(N)=O)c4)cc32)C1,"binding, competition with immobilised ligand",1 µM,100%
Cc1c(NC(=O)c2cc(C(N)=O)nc3cc(F)ccc23)c(C(F)(F)F)nn1Cc1ccc(C(C)(C)C)cc1,"cell-free assay, competition with immobilised ligand",1 µM,100%
CCN1CCN(Cc2ccc(C(=O)Nc3ccc(C)c(Oc4ccc5c(c4)CC(=O)N5)c3)cc2C(F)(F)F)CC1,"binding, competition with immobilised ligand",1 µM,100%
C=CC(=O)N1CCC(C(=O)NCC(=O)N2CCN(c3nc(-c4cnc(N)nc4C(F)F)nc(N4CCOCC4)n3)CC2)CC1,"binding, competition with immobilised ligand",1 µM,91%
CN([C@@H]1CCc2c(CC(=O)O)c3cc(S(C)(=O)=O)ccc3n2C1)S(=O)(=O)c1ccc(F)cc1,"cell-free assay, competition with immobilised ligand",1 µM,100%
CC1CCCN1c1nccc(-c2cnn3ncccc23)n1 (stereo not shown),binding,1 µM,100%
N#CC1(c2ccccn2)CCN(Cc2cc(C(=O)N3CCCC3)c(=O)n3ccccc23)CC1,"cell-free assay, competition with immobilised ligand",1 µM,98%
C[C@@H](c1ccc(-n2cnc3c(N)ncnc32)cc1)N1CCc2nn(C)c(Cc3ccccc3)c2C1=O,"binding, competition with immobilised ligand",0.1 µM,94%
CCC(=O)N[C@H]1CC[C@@H](C(=O)N(C)c2ccc(-c3nc4ccccc4o3)cc2)C1,"cell-free assay, competition with immobilised ligand",1 µM,98%
O=C(NCCCN1CCOCC1)c1ccc(Nc2ncc(Cl)c(-c3ccc(Cl)s3)n2)cc1,"binding, competition with immobilised ligand",1 µM,93%
CN(c1nccc(-c2cnn3ncccc23)n1)C1CC1,binding,1 µM,100%
O=C(NCC1CCOCC1)c1n[nH]cc1NC(=O)c1c(F)cccc1F,"binding, competition with immobilised ligand",1 µM,88%
N[C@@H]1CCN(c2nccc(-c3cnn4ncccc34)n2)C1,binding,1 µM,98%
CNC(=O)Nc1ccc2c(c1)CC[C@@]21OC(=O)N(CC(=O)N(Cc2ccc(F)cc2)[C@@H](C)C(F)(F)F)C1=O,"binding, competition with immobilised ligand",1 µM,88%
